This note sets out measurements from ChEMBL document CHEMBL1132562, “Ajoene is an inhibitor and subversive substrate of human glutathione reductase and Trypanosoma cruzi trypanothione reductase: crystallographic, kinetic, and spectroscopic studies” (J Med Chem, 1999).

For orientation: inhibition means the drop in the measured response relative to a control, in per cent.

The target in test [1] is T1, Glutathione reductase, mitochondrial (Homo sapiens) (UniProt P00390).
T1 sequence (whole entry): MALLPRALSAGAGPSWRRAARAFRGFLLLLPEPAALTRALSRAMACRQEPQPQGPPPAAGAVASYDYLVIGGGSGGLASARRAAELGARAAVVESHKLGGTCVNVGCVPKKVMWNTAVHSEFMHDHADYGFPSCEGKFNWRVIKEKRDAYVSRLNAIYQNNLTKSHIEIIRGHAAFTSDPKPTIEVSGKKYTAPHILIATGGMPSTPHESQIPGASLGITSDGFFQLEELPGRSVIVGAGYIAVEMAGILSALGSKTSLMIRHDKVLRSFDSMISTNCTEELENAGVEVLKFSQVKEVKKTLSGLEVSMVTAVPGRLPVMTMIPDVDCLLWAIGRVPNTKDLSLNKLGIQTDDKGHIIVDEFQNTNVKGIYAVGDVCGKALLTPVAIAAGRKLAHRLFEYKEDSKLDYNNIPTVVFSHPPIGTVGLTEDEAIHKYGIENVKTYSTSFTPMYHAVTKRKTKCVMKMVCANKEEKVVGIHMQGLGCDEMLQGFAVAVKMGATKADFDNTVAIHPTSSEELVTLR
As to the kind of experiment: Percent inhibition of 0.3 uM (Z)-ajoene in the absence of NADPH for 15 min at 37 C; NI=No Inhibition. In outline: (§1)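 GR (0.4–1.0 U in 200 μL; 0.3 μM) incubated at 37 °C in GR assay buffer, pH 6.9, with 200 μM NADPH (or without) and 12.5–200 μM ajoene. Ethanol replaced inhibitor in controls. 2-μL aliquots taken over time were assayed for remaining activity in a standard GR assay: 100 μM NADPH, 1 mM GSSG, 340 nm, 25 °C.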

In test [2] the target is Trypanothione reductase (Trypanosoma cruzi) (UniProt P28593). As to the kind of experiment: kcat/Km value determined against Trypanothione reductase (TR) by oxidation of NADPH. The method in brief: (§2)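 T. cruzi trypanothione reductase, recombinant, with NADPH and ajoene as substrate in TR assay buffer (40 mM Hepes, 1 mM EDTA, pH 7.5) at 25 °C. NADPH oxidation followed as absorbance decrease at 340 nm. Controls held only NADPH and enzyme, giving the intrinsic oxidase activity.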

Test [3] has as its target T1, Glutathione reductase, mitochondrial (Homo sapiens). As to the kind of experiment: Percent inhibition of 0.3 uM (Z)-ajoene in the presence of NADPH for 15 min at 37 C. In outline: as §1
In test [4] the target is Trypanothione reductase (Trypanosoma cruzi) (UniProt P28593). As to the kind of experiment: Kcat value determined against Trypanothione reductase (TR) by oxidation of NADPH. In outline: as §2
In test [5] the target is T1, Glutathione reductase, mitochondrial (Homo sapiens). As to the kind of experiment: Kcat value determined against human Glutathione reductase (GR) by oxidation of NADPH. The method in brief:
(§3)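 Recombinant human glutathione reductase in GR assay buffer (phosphate, 200 mM KCl, 1 mM EDTA, pH 6.9) at 25 °C with 150 μM NADPH and ajoene or DATS as substrate. NADPH consumption read at 340 nm. Where GSH is present, it is added to the mixture. Controls held NADPH and enzyme only (intrinsic oxidase activity).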

Test [6] shares this target. Put plainly: Kcat value determined against human Glutathione reductase (GR) by reduction of cytochrome c. The method in brief:
(§4)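 1–2 U human GR preincubated 2 min at 25 °C with 200 μM NADPH and 25 μM horse heart cytochrome c in assay buffer, pH 7.5. Reaction started with 200 μM ajoene or DATS. Cytochrome c reduction followed at 550 nm (ε 19.1 mM⁻¹ cm⁻¹). Controls without enzyme. Superoxide tested by adding superoxide dismutase.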

Test [7] has the same target. As to the kind of experiment: kcat/Km value determined against human Glutathione reductase (GR) by oxidation of NADPH. The method in brief:
as §3

The target in test [8] is Trypanothione reductase (Trypanosoma cruzi) (UniProt P28593). Put plainly: Percent inhibition of Trypanothione reductase (TR) with 200 uM (Z)-ajoene in the presence of NADPH at 37 C. The method in brief:
(§5)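 T. cruzi TR (0.4–1.0 U in 200 μL) incubated at 37 °C with 200 μM NADPH and 200 μM ajoene for up to 60 min. Aliquots assayed for residual activity: 100 μM NADPH, 120 μM trypanothione disulfide, Hepes pH 7.5, 340 nm decrease.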

In test [9] the target is T1, Glutathione reductase, mitochondrial (Homo sapiens). As to the kind of experiment: kcat/Km value determined against human Glutathione reductase (GR). The method in brief:
as §3

Test [10] addresses Trypanothione reductase (Trypanosoma cruzi) (UniProt P28593). Put plainly: kcat/Km value determined against Trypanothione reductase (TR). The method in brief:
as §2

The target of test [11] is T1, Glutathione reductase, mitochondrial (Homo sapiens). Put plainly: Percent inhibition of 0.3 uM (E)-ajoene in the absence of NADPH for 15 min at 37 C; NI=No Inhibition. In outline: as §1
Test [12] shares this target. As to the kind of experiment: Kcat value determined against human Glutathione reductase (GR) by oxidation of NADPH in the presence of GSH. The method in brief:
as §3

For test [13] the target is unchanged. Put plainly: Percent inhibition of 0.3 uM (E)-ajoene in the presence of NADPH for 15 min at 37 C. The method in brief:
as §1

Test [14] shares this target. As to the kind of experiment: Kcat value determined against human Glutathione reductase (GR) by reduction of cytochrome c in the presence of GSH. The method in brief: as §4
The target of test [15] is Trypanothione reductase (Trypanosoma cruzi) (UniProt P28593). As to the kind of experiment: Percent inhibition of Trypanothione reductase (TR) with 200 uM (E)-ajoene in the presence of NADPH at 37 C. In outline:
as §5

The source made the active and inactive calls. The rule behind the calls is not given here.

Trypanothione reductase (Trypanosoma cruzi), sequence (P28593 whole entry, looked up): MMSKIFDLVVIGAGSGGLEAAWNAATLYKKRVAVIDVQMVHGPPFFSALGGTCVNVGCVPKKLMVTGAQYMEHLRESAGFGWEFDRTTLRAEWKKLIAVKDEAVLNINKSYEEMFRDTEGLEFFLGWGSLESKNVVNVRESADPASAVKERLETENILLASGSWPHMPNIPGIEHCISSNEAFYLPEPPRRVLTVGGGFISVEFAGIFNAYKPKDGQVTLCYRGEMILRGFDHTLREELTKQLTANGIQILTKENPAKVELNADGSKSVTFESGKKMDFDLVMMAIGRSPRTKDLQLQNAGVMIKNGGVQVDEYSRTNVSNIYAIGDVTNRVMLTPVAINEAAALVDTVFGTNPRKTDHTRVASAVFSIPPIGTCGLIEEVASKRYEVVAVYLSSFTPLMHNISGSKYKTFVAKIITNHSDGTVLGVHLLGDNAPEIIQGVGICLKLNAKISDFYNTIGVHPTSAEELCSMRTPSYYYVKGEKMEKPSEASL

With `C=CCSS/C=C\C[S+]([O-])CC=C` (centres undefined), the inhibition result in [1] is “inactive”. Besides, the k cat/Km in test [2] turned out to be 335 M⁻¹ s⁻¹; in test [7], 6840 M⁻¹ s⁻¹; in [9], 6800 M⁻¹ s⁻¹; in test [10], 340 M⁻¹ s⁻¹. Besides, the inhibition turned out to be 50% in [3] and 40% in test [8]. The k cat stood at 0.67 s⁻¹ in [4], 2.6 s⁻¹ in [5] and 0.06 s⁻¹ in [6].

For `C=CCSS/C=C/C[S+]([O-])CC=C` (centres undefined), the k cat/Km in test [2] was found to be 335 M⁻¹ s⁻¹; in test [7], 425 M⁻¹ s⁻¹; in test [9], 680 M⁻¹ s⁻¹; in test [10], 340 M⁻¹ s⁻¹. For the same compound, the k cat in [4] amounted to 0.67 s⁻¹; in test [5], 0.34 s⁻¹; in test [12], 1.47 s⁻¹; in test [6], 0.1 s⁻¹; in [14] it was 0.32 s⁻¹. Further, the inhibition result in [11] is “inactive”. Besides, the inhibition in test [13] and in [15] was 50% each time.

Turning to `C=CCSSSCC=C`, the k cat in [5] came out at 0.16 s⁻¹. For the same compound, in test [7], the k cat/Km was found to be 1000 M⁻¹ s⁻¹.
